ChEMBL document CHEMBL4118078, “Developing pyridazine-3-carboxamides to be CB2 agonists: The design, synthesis, structure-activity relationships and docking studies” (Eur J Med Chem, 2017)

Assays:
Cannabinoid receptor 1 [1] = target: T1, Cannabinoid receptor 1 (Homo sapiens, UniProt P21554); assay: Agonist activity at CB1 receptor (unknown origin) expressed in CHO cells assessed as induction of calcium mobilization at 10 uM by fluo-4 AM dye-based fluorescence assay relative to CP55940; type: functional, cell-based
T1 sequence (P21554 whole entry): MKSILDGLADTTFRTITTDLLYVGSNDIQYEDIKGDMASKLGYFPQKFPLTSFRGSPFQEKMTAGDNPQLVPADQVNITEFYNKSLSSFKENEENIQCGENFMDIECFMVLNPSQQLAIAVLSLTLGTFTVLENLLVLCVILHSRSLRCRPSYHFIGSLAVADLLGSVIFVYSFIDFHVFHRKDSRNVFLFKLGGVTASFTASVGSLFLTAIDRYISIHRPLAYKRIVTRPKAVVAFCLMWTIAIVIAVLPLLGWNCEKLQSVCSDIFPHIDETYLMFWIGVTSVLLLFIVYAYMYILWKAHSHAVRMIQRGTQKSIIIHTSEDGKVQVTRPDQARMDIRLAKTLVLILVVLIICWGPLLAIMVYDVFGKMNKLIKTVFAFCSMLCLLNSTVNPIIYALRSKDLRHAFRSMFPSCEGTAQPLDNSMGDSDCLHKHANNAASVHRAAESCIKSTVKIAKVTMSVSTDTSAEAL

Cannabinoid receptor 2 [2] = target: T2, Cannabinoid receptor 2 (Homo sapiens, UniProt P34972); assay: Agonist activity at CB2 receptor (unknown origin) expressed in CHO cells assessed as induction of calcium mobilization at 10 uM by fluo-4 AM dye-based fluorescence assay relative to CP55940; type: functional, cell-based
T2 sequence (P34972 whole entry): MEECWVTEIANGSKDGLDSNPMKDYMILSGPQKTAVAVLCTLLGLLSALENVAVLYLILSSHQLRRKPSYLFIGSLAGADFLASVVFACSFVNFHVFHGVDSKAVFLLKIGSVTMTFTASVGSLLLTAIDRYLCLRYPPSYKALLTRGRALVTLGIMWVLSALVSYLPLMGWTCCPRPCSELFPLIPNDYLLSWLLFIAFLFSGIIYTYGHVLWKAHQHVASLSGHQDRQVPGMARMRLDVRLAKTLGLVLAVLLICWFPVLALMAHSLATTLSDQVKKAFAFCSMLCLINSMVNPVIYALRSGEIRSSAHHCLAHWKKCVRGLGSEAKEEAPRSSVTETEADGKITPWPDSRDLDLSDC

Cannabinoid receptor 1 [3] = target: T1, Cannabinoid receptor 1; assay: Agonist activity at CB1 receptor (unknown origin) expressed in CHO cells assessed as induction of calcium mobilization by fluo-4 AM dye-based fluorescence assay; type: functional, cell-based
Cannabinoid receptor 2 [4] = target: T2, Cannabinoid receptor 2; assay: Agonist activity at CB2 receptor (unknown origin) expressed in CHO cells assessed as induction of calcium mobilization by fluo-4 AM dye-based fluorescence assay; type: functional, cell-based
Cannabinoid receptor 2 [5] = target: T2, Cannabinoid receptor 2; assay: Agonist activity at CB2 receptor (unknown origin) expressed in CHO cells assessed as induction of calcium mobilization by fluo-4 AM dye-based fluorescence assay relative to CP55940; type: functional, cell-based
Summary of the method: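 Cell-based calcium mobilization, agonist mode, with CP55940 as positive control. Compounds giving more than 50% activation in a single-concentration 10 µM primary screen were run in dose-response to derive EC50.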

Homo sapiens = species: Homo sapiens; assay: Selectivity index, ratio of EC50 for CB1 receptor (unknown origin) to EC50 for CB2 receptor (unknown origin)
Cannabinoid receptor 2 [6] = target: T2, Cannabinoid receptor 2; assay: Potency index, ratio of GW842166X EC50 to test compound EC50 for agonist activity at CB2 receptor (unknown origin); type: functional
Cannabinoid receptor 2 [7] = target: T2, Cannabinoid receptor 2; assay: Potency index, ratio of CP55940 EC50 to test compound EC50 for agonist activity at CB2 receptor (unknown origin); type: functional
Cannabinoid receptor 1 [8] = target: T1, Cannabinoid receptor 1; assay: Antagonist activity at CB1 receptor (unknown origin) expressed in CHO cells assessed as inhibition of CP55940-induced calcium mobilization at 10 uM preincubated for 10 mins followed by CP55940-induction by fluo-4 AM dye-based fluorescence assay relative to SR141716A; type: functional, cell-based
Summary of the method: (§1)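 Cell-based calcium mobilization, antagonist mode, single-concentration screen at 10 µM against CB1 and CB2. SR141716A served as the antagonist-mode positive control.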

Cannabinoid receptor 2 [9] = target: T2, Cannabinoid receptor 2; assay: Antagonist activity at CB2 receptor (unknown origin) expressed in CHO cells assessed as inhibition of CP55940-induced calcium mobilization at 10 uM preincubated for 10 mins followed by CP55940-induction by fluo-4 AM dye-based fluorescence assay relative to SR141716A; type: functional, cell-based; summary of the method: as §1

| Structure (SMILES) | Activity (Cannabinoid receptor 1 [1]) | Activity (Cannabinoid receptor 2 [2]) | EC50 (Cannabinoid receptor 1 [3]) | EC50 (Cannabinoid receptor 2 [4]) | Emax (Cannabinoid receptor 2 [5]) | Ratio EC50 (Homo sapiens) | Ratio EC50 (Cannabinoid receptor 2 [6]) | Ratio EC50 (Cannabinoid receptor 2 [7]) | inhibition (Cannabinoid receptor 1 [8]) | inhibition (Cannabinoid receptor 2 [9]) |
| --- | --- | --- | --- | --- | --- | --- | --- | --- | --- | --- |
| CC(C)c1cc(C(=O)NC2C3CC4CC(C3)CC2C4)nnc1NCC1CC1 (stereo not given) | 39.3% | 113% | 6050 nM | 167 nM | 109% | 36 | – | – | – | – |
| CC(C)c1cc(N2CCOCC2)nnc1C(=O)NC1C2CC3CC(C2)CC1C3 (stereo not given) | 26.1% | 126% | > 10000 nM | 3.67 nM | 91% | > 2730 | 94 | 8 | – | – |
| CC(C)c1cc(C(=O)NC2C3CC4CC(C3)CC2C4)nnc1Nc1cccc(Cl)c1 (stereo not given) | 2.12% | 19.2% | > 10000 nM | > 10000 nM | – | – | – | – | 5.1% | 19.4% |
| CC(C)c1cc(NC2CC2)nnc1C(=O)NC1C2CC3CC(C2)CC1C3 (stereo not given) | 7.48% | 119% | > 10000 nM | 17.1 nM | 117% | > 584 | – | – | – | – |
| CC(C)c1cc(NCCO)nnc1C(=O)NC12CC3CC(CC(C3)C1)C2 | 13.4% | 125% | > 10000 nM | 42.6 nM | 114% | > 235 | – | – | – | – |
| CC(C)c1cc(C(=O)NC2C3CC4CC(C3)CC2C4)nnc1N1CCOCC1 (stereo not given) | -0.267% | 107% | > 10000 nM | 403 nM | 105% | > 25 | – | – | 1.8% | – |
| CCCCNc1cc(C(C)C)c(C(=O)NC23CC4CC(CC(C4)C2)C3)nn1 | 10.7% | 64% | 10000 nM | 159 nM | 76% | > 63 | – | – | – | – |
| CC(C)c1cc(N2CCN(C)CC2)nnc1C(=O)NC1C2CC3CC(C2)CC1C3 (stereo not given) | 16.7% | 3.06% | > 10000 nM | > 10000 nM | – | – | – | – | 37.3% | 10.1% |
| CC(C)c1cc(N2CCOCC2)nnc1C(=O)NC1CCCCC1 | 6.25% | 87.2% | > 10000 nM | 594 nM | 91% | > 17 | – | – | -9.42% | – |
| CC(C)c1cc(C(=O)NC23CC4CC(CC(C4)C2)C3)nnc1N1CCOCC1 | -2.98% | 101% | > 10000 nM | 349 nM | 125% | > 29 | – | – | – | – |
| O=C(NC1CCCCC1)c1ccc(N2CCOCC2)nn1 | -3.69% | 17.7% | > 10000 nM | > 10000 nM | – | – | – | – | – | 16.3% |
| CC(C)c1cc(NCC2CC2)nnc1C(=O)NC1C2CC3CC(C2)CC1C3 (stereo not given) | 31.3% | 125% | > 10000 nM | 47.7 nM | 135% | > 210 | – | – | 22.1% | – |
| CC(C)c1cc(NCCO)nnc1C(=O)NC1C2CC3CC(C2)CC1C3 (stereo not given) | 17.4% | 137% | > 10000 nM | 4.96 nM | 94% | > 2020 | – | – | -8.39% | – |
| O=C(NCC1CCOCC1)c1cnc(Nc2ccc(Cl)cc2Cl)nc1C(F)(F)F [GW842166X] | 18.2% | 129% | > 10000 nM | – | – | > 29 | – | – | 11.8% | – |
| CC(C)c1cc(NC2CCCC2)nnc1C(=O)NC1CCCCC1 | 9.48% | 87.5% | > 10000 nM | 338 nM | 78% | > 30 | – | – | – | – |
| CC(C)c1cc(C(=O)NC2C3CC4CC(C3)CC2C4)nnc1NC1CCCC1 (stereo not given) | 6.55% | 122% | > 10000 nM | 34.4 nM | 114% | > 291 | > 10 | – | 24.1% | – |
| CC(C)c1cc(NC(C)C(C)C)nnc1C(=O)NC1C2CC3CC(C2)CC1C3 (stereo not given) | 10.7% | 82% | > 10000 nM | 2940 nM | 77% | > 3 | – | – | 7.68% | – |

| Structure (SMILES) | Activity (Cannabinoid receptor 1 [1]) | Activity (Cannabinoid receptor 2 [2]) | EC50 (Cannabinoid receptor 1 [3]) | EC50 (Cannabinoid receptor 2 [4]) | Emax (Cannabinoid receptor 2 [5]) | Ratio EC50 (Homo sapiens) | Ratio EC50 (Cannabinoid receptor 2 [6]) | Ratio EC50 (Cannabinoid receptor 2 [7]) | inhibition (Cannabinoid receptor 1 [8]) | inhibition (Cannabinoid receptor 2 [9]) |
| --- | --- | --- | --- | --- | --- | --- | --- | --- | --- | --- |
| CC(C)c1cc(Nc2cccc(Cl)c2)nnc1C(=O)NC1C2CC3CC(C2)CC1C3 (stereo not given) | -6.45% | 48% | > 10000 nM | 6700 nM | 77% | > 1 | – | – | – | 44.3% |
| CC(C)c1cc(N2CCOCC2)nnc1C(=O)NC12CC3CC(CC(C3)C1)C2 | 3.8% | 117% | > 10000 nM | 396 nM | 93% | > 25 | – | – | 16.9% | – |
| CC(C)c1cc(N2CCCCC2)nnc1C(=O)NC1C2CC3CC(C2)CC1C3 (stereo not given) | 16% | 114% | > 10000 nM | 18.1 nM | 140% | > 553 | – | – | 44.1% | – |
| CC(C)c1cc(NCCO)nnc1C(=O)NC1CCCCC1 | 14.8% | 91.1% | > 10000 nM | 842 nM | 81% | > 12 | – | – | – | – |
| CCCCNc1cc(C(C)C)c(C(=O)NC2C3CC4CC(C3)CC2C4)nn1 (stereo not given) | 13.7% | 91.4% | > 10000 nM | 49.4 nM | 108% | > 203 | – | – | – | – |
| CCCCNc1nnc(C(=O)NC2C3CC4CC(C3)CC2C4)cc1C(C)C (stereo not given) | 89.3% | 97.1% | 2610 nM | 96.2 nM | 93% | 27 | – | – | – | – |
| CC(C)c1cc(NC2CCCC2)nnc1C(=O)NC12CC3CC(CC(C3)C1)C2 | 19.5% | 95.5% | > 10000 nM | 301 nM | 80% | > 33 | – | – | 44.5% | – |
| O=C(NC12CC3CC(CC(C3)C1)C2)c1ccc(N2CCOCC2)nn1 | -4.49% | 33.7% | > 10000 nM | > 10000 nM | – | – | – | – | – | 25.8% |
| CC(C)c1cc(NC2CCCCC2)nnc1C(=O)NC1C2CC3CC(C2)CC1C3 (stereo not given) | -0.238% | 119% | > 10000 nM | 398 nM | 81% | > 25 | – | – | – | – |
| CC(C)c1cc(C(=O)NC2C3CC4CC(C3)CC2C4)nnc1NC1CCCCC1 (stereo not given) | 2.64% | 106% | > 10000 nM | 199 nM | 91% | > 50 | – | – | 39.3% | – |
| CCCCNc1cc(C(C)C)c(C(=O)NC2CCCCC2)nn1 | 8.74% | 13.4% | > 10000 nM | > 10000 nM | – | – | – | – | 47.9% | 50.6% |
| CC(C)c1cc(C(=O)NC2C3CC4CC(C3)CC2C4)nnc1NCCO (stereo not given) | -0.906% | 124% | > 10000 nM | 99.9 nM | 127% | > 100 | – | – | 1.87% | – |
| O=C(NC1C2CC3CC(C2)CC1C3)c1ccc(N2CCOCC2)nn1 (stereo not given) | 3.24% | 63.2% | > 10000 nM | 8420 nM | 79% | > 1 | – | – | 17.7% | – |
| CCC(CC)Nc1nnc(C(=O)NC2C3CC4CC(C3)CC2C4)cc1C(C)C (stereo not given) | -5.62% | 25% | > 10000 nM | > 10000 nM | – | – | – | – | 4.48% | 0.214% |
| CC(C)c1cc(C(=O)NC2C3CC4CC(C3)CC2C4)nnc1N1CCCCC1 (stereo not given) | -1.23% | 63% | > 10000 nM | 3450 nM | 106% | > 3 | – | – | -3.84% | – |
| CC(C)c1cc(C(=O)NC2CCCCC2)nnc1N1CCOCC1 | -4.03% | 107% | > 10000 nM | 970 nM | 99% | > 10 | – | – | -8.12% | – |
| CC(C)c1cc(NC2CCCC2)nnc1C(=O)NC1C2CC3CC(C2)CC1C3 (stereo not given) | 23.2% | 141% | > 10000 nM | 5.7 nM | 107% | > 1750 | – | – | 38.2% | – |
